Data on 26 molecules can be found in ChEMBL document CHEMBL1134598, “Synthesis, ionotropic glutamate receptor binding affinity, and structure-activity relationships of a new set of 4,5-dihydro-8-heteroaryl-4-oxo-1,2,4-triazolo[1,5-a]quinoxaline-2-carboxylates analogues of TQX-173” (J Med Chem, 2001).

In general, IC50 refers to the concentration needed to halve the response being measured. For orientation: Ki means a measure of affinity in units of concentration, obtained from inhibition or displacement. For orientation: inhibition means the change of the read-out against control, counted positive when it falls.

Experiment [1] has as its target Glutamate receptor ionotropic, kainate. Put plainly: Inhibition of [3H]KA binding to kainate receptor of rat brain membranes. Type of experiment: cell membranes, Membrane.
Experiment [2] has as its target Glutamate NMDA receptor. Put plainly: Ability to displace [3H]glycine from NMDA receptor in rat cortical membranes. Type of experiment: cell membranes. Put shortly:
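Rat cortical synaptic membranes; [3H]glycine at 10 nM (KD 75 nM under these conditions). Test compound from 1 mM stock in 50% DMSO, diluted in buffer; four to six concentrations in triplicate, three or four displacement curves. IC50 by curve fitting, converted to Ki by Cheng-Prusoff.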

Experiment [3] addresses Glutamate receptor ionotropic, AMPA (Rattus norvegicus, UniProt P19490+P19491+P19492+P19493). Put plainly: Binding affinity at ionotropic glutamate receptor AMPA in rat cortical membranes [3H]AMPA displacement. Type of experiment: cell membranes.
For experiment [4], the target named is Glutamate receptor ionotropic, AMPA (Mus musculus, UniProt P23818+P23819+Q9Z2W8+Q9Z2W9). Nature of the experiment: Antagonism at ionotropic glutamate receptor AMPA in mouse cortical wedge preparation. Type of experiment: functional. Put shortly: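 Mouse cortical wedges perfused with Mg2+-free medium; AMPA (5 µM) applied for 2 min every 15 min until control peaks stabilised, then continuous superfusion with antagonist while agonist applications continued. IC50 from depolarization peaks with agonist plus antagonist compared with control peaks; four separate determinations.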

Experiment [5] concerns the target Glutamate NMDA receptor. Nature of the experiment: Inhibition of [3H]-(+)-MK-801 binding to NMDA receptor ion-channel complex of rat cortical memembranes. It counts as protein-complex assay. Put shortly:
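Rat cortical membranes washed in 5 mM Tris-HCl pH 7.4 with 0.08% Triton X-100, 0.2-0.3 mg protein/tube. Incubated with 2.5 nM [3H]-(+)-MK-801, 10 µM glutamate and 0.1 µM glycine at room temperature for 120 min. IC50 or % inhibition at 100 µM; three or four determinations in triplicate.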

Experiment [6] is described as follows: Antagonism at NMDA receptor in mouse cortical wedge preparation expressed as concentration that inhibits by 50% depolarizations induced by 5 uM NMDA.
Experiment [7] addresses Glutamate receptor ionotropic, kainate (Rattus norvegicus) (UniProt P22756+Q01812+P42260+P42264+Q63273). Nature of the experiment: Inhibition of [3H]KA binding to kainate receptor in rat brain membranes. It counts as cell membranes. On the set-up: concentration or dose not given beside the values. The settings on record: concentration not given here. Put shortly:
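Rat membranes resuspended at 0.5 mg protein/mL in 0.05 M Tris-citrate pH 7.4, preincubated 37 °C for 30 min, washed three times in ice-cold buffer. Incubated on ice for 60 min with 5 nM [3H]kainate and test compound. Nonspecific binding defined with 1 mM glutamate. Bound ligand recovered by GF/C filtration. Single-point inhibition measured at 100 µM.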

Experiment [8] has as its target T1, Glutamate NMDA receptor (Rattus norvegicus) (UniProt P35439+Q00959+Q00960+Q00961+Q62645+Q8VHN2+Q9R1M7). Nature of the experiment: Inhibition of [3H]- glycine binding to NMDA receptor of rat membrane. Details: concentration or dose not given beside the values. The settings on record: concentration not given here. In short, it runs like this: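 Rat cortical synaptic membranes, [3H]glycine at 10 nM (KD 75 nM under these conditions). Compounds from 1 mM stock in 50% DMSO, diluted in buffer; four to six concentrations in triplicate, three or four displacement curves. IC50 converted to Ki by Cheng-Prusoff.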

The nature of experiment [9]: Antagonism at NMDA receptor in mouse cortical wedge preparation expressed as concentration that inhibits by 50% depolarizations induced by 5 uM AMPA. It counts as functional. The settings on record: in the assay text read “5 uM NMDA” for “5 uM AMPA”. Put shortly:
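Mouse cortical wedges, gray matter perfused with Mg2+-free medium. Agonists (5 µM AMPA or 5 µM NMDA) applied for 2 min every 15 min until control peaks stabilised, then continuous superfusion with antagonist while agonist applications continued. IC50 from depolarization peaks with agonist plus antagonist compared to control peaks; four separate determinations.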

The target of experiment [10] is Glutamate NMDA receptor. Nature of the experiment: Ability to displace [3H]glycine from NMDA receptor in rat corticaln membranes. Type of experiment: cell membranes.
For experiment [11], the target named is T1, Glutamate NMDA receptor (Rattus norvegicus). Put plainly: Percent inhibition of stimulated [3H](+)-MK-801 binding against N-methyl-D-aspartate glutamate receptor. It counts as protein-complex assay. The settings on record: concentration not given here. In short, it runs like this: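 Rat cortical membranes washed in 5 mM Tris-HCl pH 7.4 containing 0.08% Triton X-100, then put through further resuspension/centrifugation cycles. Incubation for 120 min at room temperature with 2.5 nM [3H]-(+)-MK-801, 10 µM glutamate and 0.1 µM glycine. Percent inhibition of specific binding at 100 µM; three or four determinations in triplicate.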

Experiment [12] is described as follows: Inhibition of specific binding of [3H]KA against iGluRs.
Experiment [13] deals with Glutamate receptor ionotropic, kainate. Nature of the experiment: Inhibition of specific binding of [3H]KA at kainate receptor in rat brain membranes. Type of experiment: cell membranes. In short, it runs like this:
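Membranes preincubated at 37 °C for 30 min in 0.05 M Tris-citrate pH 7.4, then washed; 0.2-0.3 mg protein with 5 nM [3H]kainate on ice for 60 min. Nonspecific binding defined with 1 mM glutamate; bound ligand separated by glass-fibre filtration.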

For the molecule `O=C(O)c1nc2c(O)nc3cc(Cl)c(-n4cccc4)cc3n2n1`, the IC50 in experiment [1] was 36 µM; in experiment [4], 3 µM; at Glutamate NMDA receptor [5], 11.7 µM; in [6], 52 µM. The Ki (at Glutamate NMDA receptor [2]; in experiment [3]) was 0.86 µM throughout.
With `CCOC(=O)c1nc2c(O)nc3cc(Cl)c(-n4cncn4)cc3n2n1`, the affinity in experiment [3], expressed as Ki, was 17.2 µM. For the same molecule, the inhibition was 29% in experiment [7] and 28% in experiment [8].
As to `O=C(O)c1nc2c(O)nc3cc(Cl)c(-n4cnnc4)cc3n2n1` [TQX-173], the half-maximal inhibitory concentration (IC50) in [9] was found to be 46 µM; in experiment [4] it was 2.3 µM; on Glutamate NMDA receptor [5] it was 68 µM. For the same molecule, on Glutamate NMDA receptor [10], the Ki is 33.5 µM.
On to `O=C(O)c1nc2c(O)nc3cc(Cl)c(-n4cncn4)cc3n2n1`, for which the Ki in experiment [3] is 3.7 µM. Moreover, the inhibition in experiment [11] is 30%; in experiment [8], 35%. Moreover, the IC50 amounted to 48 µM in experiment [12], 12 µM in experiment [4] and 350 µM in experiment [6].
Consider `CCOC(=O)c1nc2c(O)nc3cc(Cl)c(-n4ccnc4)cc3n2n1`, for which, in experiment [8], the inhibition was found to be 39%.
`O=C(O)c1nc2c(O)nc3ccc([N+](=O)[O-])cc3n2n1` showed a Ki at Glutamate NMDA receptor [10] of 79.4 µM. In experiment [7], this molecule showed an inhibition of 16%.
For `CCOC(=O)c1nc2c(O)nc3cc(Cl)c(-n4cccn4)cc3n2n1`, in [13], the affinity, expressed as Ki, was 7.1 µM. In addition, in [7], the inhibition is 20%.
In the case of `CCOC(=O)c1nc2c(O)nc3cc(Cl)c(-n4ccc(C=O)c4)cc3n2n1`, in [1], the IC50 worked out at 88 µM. Moreover, the results for the Ki (on Glutamate NMDA receptor [2]; in experiment [3]) were 19 µM and 1.9 µM, respectively.
`CCOC(=O)c1nc2c(O)nc3cc(Cl)c(-n4cnnc4)cc3n2n1`: the inhibition in [8] was found to be 15%.
With `NS(=O)(=O)c1cccc2c1c([N+](=O)[O-])cc1nc(O)c(O)nc12` [NBQX], the IC50 at Glutamate NMDA receptor [5] is 0.2 µM. Also, the inhibition in experiment [8] was 3%.
On to `Nc1cc2c(cc1Cl)nc(O)c1nc(C(=O)O)nn12`, for which the IC50 amounted to 22.4 µM in experiment [1] and 5.6 µM on Glutamate NMDA receptor [5]. The Ki in [3] was 4.9 µM; on Glutamate NMDA receptor [10], 3.6 µM.
`O=C(O)c1nc2c(O)nc3cc(-n4cnnc4)ccc3n2n1`: the Ki in experiment [3] came to 4.3 µM. In addition, the inhibition amounted to 44% in experiment [7] and 0% in experiment [8].
In turn, `CCOC(=O)c1nc2c(O)nc3ccc(N)cc3n2n1` came in with an inhibition in [8] of 16%.
For the molecule `CCOC(=O)c1nc2c(O)nc3cc(-n4cnnc4)ccc3n2n1`, the affinity in experiment [3] corresponds to a Ki of 10.1 µM. Besides, the values for the inhibition in experiment [7] and in experiment [8] were 35% and 8%, respectively.
Consider `CCOC(=O)c1nc2c(O)nc3cc(Cl)c(-n4cccc4)cc3n2n1`, for which the Ki in experiment [3] was 18.4 µM; in [13] it was 23 µM. The molecule further showed an inhibition in experiment [7] of 7%.
With `O=Cc1ccn(-c2cc3c(cc2Cl)nc(O)c2nc(C(=O)O)nn23)c1`, the IC50 in [1] is 8.9 µM; in experiment [9], 23 µM; in experiment [4], 1.2 µM; on Glutamate NMDA receptor [5], 43 µM. In addition, the Ki at Glutamate NMDA receptor [2] came to 28 µM; in [3], 0.53 µM.
In experiment [1], `O=C(O)c1nc2c(O)nc3ccc(-n4cnnc4)cc3n2n1` yielded an IC50 of 90 µM. Moreover, the affinity in experiment [3] corresponds to a Ki of 17.2 µM. For the same molecule, the values for the inhibition in [11] and in [8] were 20% and 0%, respectively.
`CCOC(=O)c1nc2c(O)nc3cc(Cl)c([N+](=O)[O-])cc3n2n1` showed a Ki in [3] of 47 µM. The figures for the inhibition in experiment [7] and in experiment [8] were 35% and 10.2%, respectively.
Take `O=C(O)c1nc2c(=O)[nH]c3cc(Cl)c(-n4cccn4)cc3n2n1`: the IC50 in [1] came to 20 µM; in experiment [4] it was 3 µM; on Glutamate NMDA receptor [5], 16.8 µM; in [6], 150 µM. In addition, the inhibition constant (Ki) in experiment [3] amounted to 4.3 µM; on Glutamate NMDA receptor [10], 5.3 µM.
`O=C(O)c1cc(O)c2c(Cl)cc(Cl)cc2n1`: the IC50 in experiment [9] was found to be 4.7 µM. At Glutamate NMDA receptor [10], this molecule yielded a Ki of 0.09 µM.
`O=C(O)c1nc2c(O)nc3cc(Cl)c(-n4ccnc4)cc3n2n1`: the inhibition in experiment [11] and in [8] was 45% in each case.
In the case of `O=C(O)c1nc2c(O)nc3cc(Cl)c([N+](=O)[O-])cc3n2n1`, the inhibition constant Ki in experiment [13] came to 2.2 µM. For the same molecule, the IC50 on Glutamate NMDA receptor [5] worked out at 17.8 µM.
As to `CCOC(=O)c1nc2c(=O)[nH]c3cc(Cl)c(N)cc3n2n1`, the IC50 in experiment [1] stood at 84 µM. In addition, the Ki in experiment [3] is 20.4 µM; at Glutamate NMDA receptor [10] it was 4.8 µM.
`CCOC(=O)c1nc2c(O)nc3ccc([N+](=O)[O-])cc3n2n1` displayed an inhibition in [8] of 35%.
Consider `CCOC(=O)c1nc2c(O)nc3ccc(-n4cnnc4)cc3n2n1`, for which the inhibition was found to be 20% in experiment [7] and 0% in [8].
`Nc1ccc2nc(O)c3nc(C(=O)O)nn3c2c1` displayed an IC50 in experiment [1] of 81 µM. In experiment [3], the affinity corresponds to a Ki of 44 µM. This molecule also registered an inhibition in experiment [8] of 35%.
